Only some compounds are listed: those with a hit (about 1.6% of all), similar ones and a draw of the others.
Scp-1 inhibitor: Scp-1 (human) phosphatase inhibition; Q9GZU7; Recombinant Scp1, phosphopeptide, malachite green phosphate absorbance; inhibition, % at 20 µM; 340,000 tested, 0.88% active;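 active = inhibition above about 50% at 20 µM, limit read from the data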
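Assay system: SCP-1 catalytic fragment, aa 76-261 | Buffer or medium: Tris acetate buffer pH 5.5 with MgCl2 and Tween-20 | Compound: One concentration, 20 µM, with 1.0% DMSO | Also added: Phospho 17-mer peptide substrate | Signal: Absorbance at 630 nm | Incubation: 45 min enzyme reaction at room temperature | Measure: % inhibition of SCP-1 phosphate liberation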
STEP block: blocks human striatal-enriched tyrosine phosphatase; inhibition, % at 20 µM; 360,000 tested, 0.25% active; recombinant STEP, OMFP fluorogenic substrate, fluorescence;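 active = inhibition at 20 µM, scaled per plate between control wells, above about 37%, limit read from the data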
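Test system: STEP tyrosine phosphatase / Reagent: OMFP at 25 µM / Doses: 20 µM, 1% DMSO / Read-out: percent inhibition scaled to no-enzyme and uninhibited-enzyme controls, plate-pattern corrected / Detection: FITC-channel fluorescence of OMFP product / Medium: Bis-Tris buffer pH 6.0, 2.5 mM DTT, 0.005% Tween 20 / Schedule: 20 min at room temperature, dark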
SUMO1 PPI mod: modulators of human SUMO1-mediated protein-protein interactions; P63165; SUMO1 binding to a labelled peptide, TR-FRET, 1 h; 360,000 tested, 0.33% active; inhibition, % at 20 µM; in the data active = inhibition above about 37%
CFTR F508del cor: CFTR F508del correction in bronchial cells; CFBE cells, YFP halide quenching; stimulated with forskolin plus potentiator P3; % fluorescence drop versus neutral controls; activity (quench increase), % at 7.58 µM; 350,000 tested, 0.36% active;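 active = mean added fluorescence quench of at least 8% versus neutral control, with both replicates also reaching 8%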;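 also: cells transiently co-express mutant CFTR-F508del with the halide-sensitive YFP; corrector assay measuring rescue of mutant channel to the surface after 24 h compound exposure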
LMPTP inh: blocks human LMPTP phosphatase; inhibition, % at 20 µM; P24666; recombinant LMPTP-A, OMFP fluorogenic substrate, fluorescence intensity; 360,000 tested, 0.22% active;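 active = compounds that cut the enzyme signal by at least half of the control window in the single-dose screen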
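Buffer or medium: Bis-Tris pH 6.0, DTT, detergent; Assay system: LMPTP-A enzyme; Quantity: 0.625 nM enzyme; Detection: endpoint fluorescence intensity; Times: 50 min dark incubation at room temperature; Controls: substrate-only low control, DMSO enzyme-plus-substrate high control; Doses: single 20 µM dose; Read-out: percent inhibition versus substrate-only and uninhibited controls; Reagent: 400 µM OMFP.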
DNMT1 block: inhibitors of human DNMT1; DNMT1 molecular beacon, Hinp1I cleavage, fluorescence; inhibition (reported as % activation of signal), % at 10 µM; 360,000 tested, 0.83% active; AID 588458; in the data active = inhibition above about 50%
Scp-1 conf: confirmation of human Scp-1 phosphatase inhibitors; recombinant SCP-1 catalytic domain, phosphate release, malachite green absorbance; inhibition, % at 20 µM; AID 540281; 2,500 tested, 61% active; shares compounds with Scp-1 inhibitor
MG interference: colorimetric interference in Scp-1 counter-screen; shares compounds with Scp-1 inhibitor; Colorimetric interference counterscreen, malachite green absorbance 630 nm; apparent inhibition (interference), % at 20 µM; 2,500 tested, under 10 active;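 also: compounds added after enzyme reaction finished so only phosphate colour detection is probed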
Scp-1 Tm shift: binds human Scp-1, shifting its melting temperature. shares compounds with Scp-1 inhibitor. Recombinant SCP1, Sypro Orange thermal shift Tm. thermal shift relative to vanadate control, % at 40 µM. 1,500 tested, 25% active;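 active = substances whose mean melting-temperature shift, as a percentage of the reference inhibitor's shift, reaches about 5.3%, limit read from the data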
Numbers stand for hits; n = inactive; x = not tested or not shown.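 The calls were made as follows, unless noted: active = inhibition of at least 30% at 20 µM; inactive = the rest.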

SMILES	Scp-1 inhibitor	STEP block	SUMO1 PPI mod	CFTR F508del cor	LMPTP inh	DNMT1 block	Scp-1 conf	MG interference	others
O=C(Cc1ccc(S(=O)(=O)N2CCOCC2)s1)NC1CCCCC1	61.1	n	n	n	n	n	70.4	n	Scp-1 Tm shift=7.9
O=C(C1CCC1)N1[C@@H](CO)[C@@H](c2ccccc2)C12CN(Cc1ccccc1)C2	x	x	x	n	x	x	x	x
CO[C@@H]1CN(C)C(=O)c2ccc(NC(=O)c3ccc(F)cc3)cc2OC[C@@H](C)N(C(=O)c2ccc(F)cc2)C[C@H]1C	x	x	x	n	x	x	x	x
Cc1cccc(Nc2n[nH]c(=S)s2)c1C	60.1	n	n	n	n	n	n	n
COCCn1nnnc1C(C(C)C)N1CCSCC1 (stereo not drawn)	67.0	n	n	n	n	n	n	n
COc1ccc(OC)c(/C=N/N(CCC#N)C2=NS(=O)(=O)c3ccccc32)c1	76	n	n	n	n	n	n	n
NC(=O)CC(NC(=O)c1ccc(Br)cc1)c1ccc(N2CCN(c3ccccn3)CC2)c([N+](=O)[O-])c1 (stereo not drawn)	n	n	n	n	n	n	x	x
O=C(CCN1C(=O)/C(=C\c2cccs2)SC1=S)Nc1ccc(C(=O)O)cc1	n	n	n	n	n	n	x	x
COc1ccc2nc(COC(=O)c3cccs3)c(C(C)=O)[n+]([O-])c2c1	103	n	n	n	n	n	n	n
COCCCN(C(=O)c1cc(-c2ccco2)nc2ccccc12)c1c(N)n(Cc2ccccc2)c(=O)[nH]c1=O	64	n	n	n	n	n	47	n	Scp-1 Tm shift=5.4
Cc1ccc(C(=O)N2CCN(S(=O)(=O)c3cc(Br)ccc3Br)CC2)o1	68	n	n	n	n	n	n	n
O=C(COc1ccccc1Cl)Nc1cc(NC(=O)COc2ccccc2Cl)cc(C(=O)O)c1	73.4	n	n	n	n	n	x	x
Cc1cccc(NC(=O)CSc2nc3[nH]c(=O)cc(O)c3s2)c1	61.1	n	n	n	n	n	36.6	n	Scp-1 Tm shift=14.3
C[C@@H]1CN([C@@H](C)CO)C(=O)Cc2cc(NC(=O)Cc3ccccc3)ccc2O[C@@H]1CN(C)Cc1ccc(C(=O)Nc2ccccc2N)cc1	x	x	x	n	x	x	x	x
COc1cccc(/C=C2/NC(=O)N(CC(=O)Nc3ccc(C)cc3)C2=O)c1OCc1cccc(C(=O)O)c1	79	n	n	n	n	n	72	n	Scp-1 Tm shift=n
C[C@@H]1CN([C@H](C)CO)C(=O)c2cc(-c3ccc(F)cc3)cnc2O[C@H]1CN(C)C(=O)Cc1ccccc1	x	x	x	n	x	x	x	x
O=C(CN1C(=O)N/C(=C\c2ccccc2OCc2ccc(C(=O)O)cc2)C1=O)Nc1ccccc1F	50	n	n	n	n	n	78	n	Scp-1 Tm shift=n
O=C(c1ccccc1)N1C[C@H]2[C@@H](c3ccccc31)[C@@H](CO)N2Cc1cocn1	x	x	x	n	x	x	x	x
O=C(NCCc1ccccc1)[C@H]1[C@H](CO)[C@H]2Cn3c(cccc3=O)[C@H]2N1Cc1cccnc1	x	x	x	n	x	x	x	x
CO[C@H]1CN(C)C(=O)c2ccc(NS(C)(=O)=O)cc2OC[C@@H](C)NC[C@H]1C	x	x	x	n	x	x	x	x
C[C@H](CO)N1C[C@H](C)[C@H](CN(C)S(=O)(=O)c2ccc(Oc3ccccc3)cc2)OCc2cnnn2CCCC1=O	x	x	x	n	x	x	x	x
O=C(COc1ccc2oc(-c3ccccc3)cc(=O)c2c1)NCc1ccco1	81.7	n	n	x	n	n	58.8	n	Scp-1 Tm shift=n
CCCCCC(=O)NNC(=O)c1ccc(F)cc1	n	n	n	x	n	n	x	x
C[N+]1(CCOS(=O)C23CC4CC(CC(C4)C2)C3)CCOCC1 (stereo not drawn)	105.0	n	n	x	n	n	n	n
Cc1nn(C)c(Cl)c1S(=O)(=O)N1CCC(CO)(CCc2ccccc2)CC1	80.8	n	n	n	n	n	n	n
SMILES	Scp-1 inhibitor	STEP block	SUMO1 PPI mod	CFTR F508del cor	LMPTP inh	DNMT1 block	Scp-1 conf	MG interference	others
NC(=O)c1cc(S(=O)(=O)NCc2ccc(Br)cc2)cs1	n	n	n	n	n	n	n	n
C[C@H](CO)N1C[C@H](C)[C@@H](CN(C)Cc2ccc(-c3ccccc3)cc2)Oc2c(NS(=O)(=O)c3cn(C)cn3)cccc2C1=O	69	n	n	n	n	n	n	n
CC=Cc1ccc2n(c1=O)C[C@H]1[C@H](CO)[C@@H](C(=O)NCC(F)(F)F)N(CCc3ccccc3)[C@@H]21 (mixture of isomers)	x	x	x	n	x	x	x	x
C/C(=N\NC(=O)c1cc2ccccc2cc1O)c1ccccn1	n	n	n	n	n	n	x	x
C[N+]1(C2CCC3CCCC2C3O)CCCCC1 (stereo not drawn)	95.6	n	n	n	n	n	78.3	n	Scp-1 Tm shift=n
Cc1cccc(NC(=O)C2CCCN2S(=O)(=O)c2ccc3c(c2)n(C)c(=O)c(=O)n3C)c1 (stereo not drawn)	n	n	n	n	n	n	n	n
COc1ccc(/C=N/Nc2cc(C)nc3c(C)cccc23)cc1	n	n	n	n	n	n	x	x
Cc1ccccc1C(=O)NC1CCSC1=O (stereo not drawn)	64	n	n	n	n	n	n	n
O=C1CC(c2ccc(S(=O)(=O)Nc3cc(C(F)(F)F)cc(C(F)(F)F)c3)cc2)CN1 (stereo not drawn)	n	n	n	x	n	n	n	n
COc1cc(/C=C2\C(=O)N(CCC#N)N=C2C)ccc1OCC(=O)Nc1ccccc1	n	n	n	x	n	n	x	x
COc1ccccc1-n1c(SCC(=O)N2CCCCC2)nc2cccnc21	95.4	n	n	x	n	n	n	n
Cc1ccccc1OCC(=O)Nc1ccccc1NC(=O)c1ccco1	n	n	n	n	n	n	x	x
Cc1ccc(-n2[nH]c(C)c(/C=N/Nc3ccc([N+](=O)[O-])cc3[N+](=O)[O-])c2=O)cc1C	95	70	n	x	n	n	68	n	Scp-1 Tm shift=11
COc1cccc(-c2ccc3c(c2)O[C@H](CN(C)C(=O)c2ccccc2F)[C@H](C)CN([C@@H](C)CO)S3(=O)=O)c1	x	x	x	n	x	x	x	x
C[C@H]1CN([C@@H](C)CO)C(=O)c2cc(/C=C/c3ccccc3)cnc2O[C@H]1CN(C)S(=O)(=O)c1cccs1	x	x	x	n	x	x	x	x
Cc1ccc(S(=O)(=O)N[C@@H]2C=C[C@H](CC(=O)NCCc3ccncc3)O[C@H]2CO)cc1	x	x	x	n	x	x	x	x
CC(NC(=O)OCc1ccccc1)c1ccccc1 (stereo not drawn)	n	n	n	n	n	n	x	x
CC(C)n1nc(C(=O)Nc2ccc(-n3cnnn3)cc2)c2ccccc2c1=O	n	n	n	n	n	n	x	x
C[C@H](CO)N1C[C@H](C)[C@@H](CN(C)C(=O)Nc2ccc(C(F)(F)F)cc2)Oc2ccc(NS(=O)(=O)c3cn(C)cn3)cc2C1=O	73	n	n	n	n	n	n	n
C[C@@H]1CN([C@H](C)CO)C(=O)Cc2cc(NS(=O)(=O)c3ccccc3)ccc2O[C@H]1CN(C)Cc1ccncc1	x	x	x	n	x	x	x	x
C=CCn1c(SCC(=O)N(C)C2CCS(=O)(=O)C2)nc2ccccc2c1=O (stereo not drawn)	n	n	n	18.9	n	n	x	x

Bioassay records from PubChem BioAssay.
